Results collected from several papers.
Lines come from different studies, so protocols differ.
Pancreatic alpha-amylase: Pancreatic alpha-amylase (Homo sapiens, UniProt P04746)
PADI4: Protein-arginine deiminase type-4 (PADI4, Homo sapiens, UniProt Q9UM07)
HDAC9: Histone deacetylase 9 (HDAC9, Homo sapiens, UniProt Q9UKV0)
ALDH1A3: Retinaldehyde dehydrogenase 3 (ALDH1A3, Homo sapiens, UniProt P47895)
MAOB: Amine oxidase [flavin-containing] B (MAOB, Homo sapiens, UniProt P27338)

COc1cc(/C=N/NC(=S)N/N=C/c2ccc(N(C)C)cc2)ccc1Oc1ccnc2cc(Cl)ccc12 — IC50 (Pancreatic alpha-amylase; enzyme activity, inhibitor, absorbance): 50 µM
O=C(CCNC(=O)CNC(=O)CC(c1ccccc1)(c1ccccc1)c1ccccc1)NC[C@H]1CCCN(Cc2ccc(F)cc2)C1 — IC50 (Muscarinic acetylcholine receptor M4 (CHRM4, Homo sapiens, UniProt P08173); ligand displacement, radioligand; cell membranes): 13.5 µM
COc1cc(/C=N/NC(=S)NN=Cc2scnc2C)ccc1Oc1ccnc2cc(Cl)ccc12 — IC50 (Pancreatic alpha-amylase; enzyme activity, inhibitor, absorbance): 57.1 µM
CN1CCC(CNc2ccc3ncc(-c4cccc(OC(F)(F)F)c4)n3n2)CC1 — IC50 (Histamine H1 receptor (HRH1, Homo sapiens, UniProt P35367); calcium signal, antagonist): 8.45 µM
NS(=O)(=O)c1ccc(Nc2nc(-c3cc4cc(Br)ccc4oc3=O)cs2)c(Br)c1 — IC50 (Carbonic anhydrase 9 (CA9, Homo sapiens, UniProt Q16790); enzyme activity, inhibitor): 0.86 µM
Cc1cc(C)nc(Nc2ccc(C(=O)N[C@@H](CCCNC(=N)CCl)C(=O)NCc3ccccc3)cn2)c1 — IC50 (PADI4; enzyme activity, inhibitor, fluorescence; with preincubation): 1.02 µM
O=C(NO)c1ccc(Cn2cnc3c(Nc4cccc([N+](=O)[O-])c4)ncnc32)cc1 — IC50 (HDAC9; enzyme activity, inhibitor): 0.677 µM
Cc1ccc(-c2ccc(C=O)cc2)c(C)c1 — IC50 (ALDH1A3; enzyme activity, inhibitor): 0.11 µM
N=C(CCl)NCCC[C@H](NC(=O)c1ccc2cc(O)ccc2c1)C(=O)NCc1ccccc1 — IC50 (PADI4; enzyme activity, inhibitor, fluorescence; with preincubation): 0.24 µM
O=C(Nc1ccc(Cl)c(Br)c1)c1ccc2c(c1)C(=O)NC2=O — IC50 (MAOB; enzyme activity, inhibitor): 0.012 µM
O=C(O)c1cc(O)c(O)c(O)c1 — IC50 (Catechol O-methyltransferase (Comt, Rattus norvegicus, UniProt P22734); enzyme activity, inhibitor): 709 µM
O=C(N[C@@H](CSCc1ccc([N+](=O)[O-])cc1)C(=O)NO)c1ccccc1 — IC50 (Lactoylglutathione lyase (GLO1, Homo sapiens, UniProt Q04760); enzyme activity, inhibitor): 0.952 µM
COc1cc(/C=N/NC(=S)NN=Cc2sccc2C)ccc1Oc1ccnc2cc(Cl)ccc12 — IC50 (Pancreatic alpha-amylase; enzyme activity, inhibitor, absorbance): 53.6 µM
N=C(CCl)NCCC[C@H](NC(=O)c1ccc2cc(-c3ccc4nncn4c3)ccc2c1)C(=O)NCc1ccccc1 — IC50 (PADI4; enzyme activity, inhibitor, fluorescence; with preincubation): 0.488 µM
CC(C)N(CCC(=O)c1ccc2ccccc2c1)Cc1ccccc1 — IC50 (ALDH1A3; enzyme activity, inhibitor): < 10 µM
N=C(CCl)NCCC[C@H](NC(=O)c1cccc(-c2ccc(O)cc2)c1)c1nc2ccccc2[nH]1 — IC50 (PADI4; enzyme activity, inhibitor, fluorescence; with preincubation): 0.426 µM
COc1cc(/C=N/NC(=S)N/N=C\c2ccc(CCl)cc2)ccc1Oc1ccnc2cc(Cl)ccc12 — IC50 (Pancreatic alpha-amylase; enzyme activity, inhibitor, absorbance): 58.4 µM
CN(C)c1ccc2cc(C(=O)N[C@@H](CCCN=C(N)CCl)C(=O)NCc3ccccc3)ccc2c1 — IC50 (PADI4; enzyme activity, inhibitor, fluorescence; with preincubation): 2.86 µM
O=C(Nc1ccc(F)c(F)c1)c1ccc2c(c1)C(=O)NC2=O — IC50 (MAOB; enzyme activity, inhibitor): 0.024 µM
N=C(CCl)NCCC[C@H](NC(=O)c1ccc2cc(Br)ccc2c1)C(=O)NCc1ccccc1 — IC50 (PADI4; enzyme activity, inhibitor, fluorescence; with preincubation): 0.393 µM
COc1ccc(N(Cc2csc(-c3ccc(Br)cc3)n2)C(=O)CCCCCC(=O)NO)cc1 — IC50 (HDAC9; enzyme activity, inhibitor): > 10 µM
